# Assay outcomes (PubChem)
# This is a sample that favours compounds with a hit; in the whole collection about 4.5% have one here.
# PHOSPHO1 inh = PHOSPHO1 (human) inhibition | Q8TCT1 | recombinant PHOSPHO1, absorbance phosphatase assay | inhibition, % at 13.3 µM | hit rate 1.1% among 290,000 | AID 1565; in the data active = inhibition above about 60%
# Target sequence (Q8TCT1 whole entry, looked up): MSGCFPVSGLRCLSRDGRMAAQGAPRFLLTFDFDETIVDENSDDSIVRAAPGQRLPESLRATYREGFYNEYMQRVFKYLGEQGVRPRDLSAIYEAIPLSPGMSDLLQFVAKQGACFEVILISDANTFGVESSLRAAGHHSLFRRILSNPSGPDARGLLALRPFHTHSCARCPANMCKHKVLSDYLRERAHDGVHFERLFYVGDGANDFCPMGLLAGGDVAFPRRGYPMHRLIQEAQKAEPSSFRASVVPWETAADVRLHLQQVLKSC
# MrgX1 allo act = human MrgX1 positive allosteric modulation, primary screen | MrgX1-HEK293, Fluo-4 calcium flux, FDSS; stronger effect = higher value | Q96LB2 | hit rate 0.63% among 310,000 | B-score at 10 µM;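 active = plate-corrected calcium response at least 3 library SD above typical, normal starting fluorescence, not activating the receptor alone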;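 also: compound read alongside a low EC10 to EC30 dose of BAM8-22 agonist; peak minus trough fluorescence over baseline measured at the second addition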
# Target sequence (Q96LB2 whole entry, looked up): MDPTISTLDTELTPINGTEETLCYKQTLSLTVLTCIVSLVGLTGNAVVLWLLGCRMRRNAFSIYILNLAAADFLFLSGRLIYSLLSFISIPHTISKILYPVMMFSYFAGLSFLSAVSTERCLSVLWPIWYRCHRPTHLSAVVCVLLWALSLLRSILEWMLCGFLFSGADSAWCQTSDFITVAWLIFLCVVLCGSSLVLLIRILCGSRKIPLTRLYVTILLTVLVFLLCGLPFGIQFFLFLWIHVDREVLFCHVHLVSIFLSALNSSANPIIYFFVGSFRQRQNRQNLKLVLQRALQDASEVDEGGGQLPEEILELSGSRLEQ
# RGS4 pot = RGS4 potentiation or activation; HEK293 M3R/inducible RGS4, carbachol calcium flux Fluo4; stronger effect = lower value; B-score at 10 µM; hit rate 0.92% among 310,000; AID 463111;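 active = B-score of the integrated calcium signal more than 4 SD below the library mean, with starting fluorescence not abnormally high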;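 also: negative B-score means reduced calcium response which marks RGS4 activation or potentiation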
#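 Material: Inducible-RGS4 HEK293 cells carrying M3 receptor; also added: carbachol at ECmax as muscarinic agonist stimulus; incubation: compound preincubation 20 min at room temperature before agonist; signal: Fluo4-AM (2 µM) calcium-flux fluorescence, kinetic read; measure: integrated calcium ratio converted to B score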
# RGS4 block = inhibitors of human RGS4; B-score at 10 µM; hit rate 0.45% among 310,000; HEK293 M3R/RGS4 inducible, Fluo-4 calcium flux; stronger effect = higher value; triggered by carbachol at its EC20; P49798;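 active = B-score, a plate-corrected calcium signal, over three deviations above library mean, with baseline fluorescence within five deviations of library mean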;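 also: RGS4 expression induced by doxycycline in cells with stable M3 receptor; B-score is computed from the integrated fluorescence ratio over baseline after carbachol; higher B-score means a larger calcium signal and so more RGS4 inhibition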
# MrgX1 antag = blocks BAM8-22 activation of human MrgX1 receptor; MRGX1-HEK293 calcium flux, Fluo-4, BAM8-22 antagonism; stronger effect = lower value; hit rate 1.3% among 310,000; B-score at 10 µM; AID 588676;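 active = calcium-response B-score plate-corrected more than 3 library SD below zero, starting fluorescence within 5 deviations, no agonist response on first addition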;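 also: peak minus trough fluorescence over baseline after final BAM8-22 challenge near maximal dose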
# MrgX1 ag = agonists of human MrgX1 receptor; Q96LB2; MrgX1-HEK293 cells, Fluo-4 calcium fluorescence, agonist mode; stronger effect = higher value; B-score at 10 µM; hit rate 0.44% among 310,000; AID 588627;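 active = calcium response B-score plate-corrected fluorescence ratio at least 3 library SD, with starting fluorescence B-score inside 5 SD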
#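 times = overnight plating, then 30 min 37 °C plus 30 min room-temperature dye loading | assay system = stable human MrgX1 HEK293 cell line | input = fifteen thousand cells per well | signal = kinetic calcium dye fluorescence, Fluo-4 NW | dosing = compound delivered in addition one of three | read-out = B-scored fluorescence response ratio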
# RGS4 block valid = RGS4 inhibitor validation | shares compounds with RGS4 block | calcium response, % at 10 µM | HEK293 M3R/RGS4, carbachol calcium Fluo-4 fluorescence; carbachol added at its EC20; 0 = buffer wells, 100 = carbachol control | hit rate 65% among 1,700;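 active = duplicate-averaged calcium response above the buffer-only control mean plus 5 SD of those controls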;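 also: integrated fluorescence ratio F max minus min over baseline F0; higher response in RGS4-induced cells means RGS4 inhibition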
# RGS4 uninduced = non-induced cell nonspecific activity of RGS4 inhibitors | shares compounds with RGS4 block | hit rate 20% among 1,900 | HEK293 M3R non-induced, carbachol calcium Fluo-4; submaximal (EC20) carbachol stimulus; buffer wells 0%, carbachol control wells 100% | AID 493000 | activity (percent), % at 10 µM; call rule not given here;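 also: RGS4 induction absent so cells express M3R without RGS4; higher means more calcium signal and flags a non-specific hit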
# RGS4 inh ctr2 = signal in non-induced cells without carbachol, RGS4 inhibitor counter-screen | shares compounds with RGS4 block | HEK293 M3R/RGS4 non-induced, Fluo-4 calcium, no carbachol; normalised: buffer wells 0%, carbachol wells 100% | calcium response (agonist-mode artifact), % at 10 µM | hit rate 22% among 1,900 | AID 493001;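 active = duplicate-averaged calcium rise in uninduced cells above buffer wells' mean plus 5 SD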
# * marks the source's active call; other numbers are inactive results; i = inactive; x = not tested or not shown.
SMILES,PHOSPHO1 inh,MrgX1 allo act,RGS4 pot,RGS4 block,MrgX1 antag,MrgX1 ag,RGS4 block valid,RGS4 uninduced,RGS4 inh ctr2
COc1ccc(CCC(=O)NCCNC(=O)CCc2ccc(OC)cc2)cc1,13.9,i,i,i,i,i,x,x,x
OC(c1cc(-c2ccc(Cl)cc2)nc2ccccc12)C1CCCCN1 (stereo not drawn),14.1,i,i,i,i,i,x,x,x
COc1ccc(-c2cc(C(=O)N(C)CC(=O)Nc3ccccc3Br)c3ccccc3n2)cc1OC,x,i,i,i,i,i,x,x,x
CCCNC(=O)[C@@H]1CCCN1C(=O)[C@@H]1Cc2ccccc2CN1,24.1,i,i,i,i,i,x,x,x
CC(=O)Nc1ccc(-c2nc3cc(Cl)ccc3o2)cc1,x,i,i,i,i,i,x,x,x
Fc1ccc(-c2csc(Nc3ccccn3)n2)cc1,9.2,i,i,i,i,i,i,i,i
CCCCN1C(=O)C(O)(CC(=O)c2c(C)coc2C)c2ccccc21 (stereo not drawn),12.0,i,i,i,i,i,x,x,x
COc1ccc(OC)c(C2C(C#N)=C(N)Oc3c2c(C)nn3-c2ccc(C)cc2)c1 (stereo not drawn),23.3,i,i,i,i,i,x,x,x
CCC(=O)NC(c1ccccc1)c1c(OC(C)=O)ccc2ccccc12 (stereo not drawn),36.3,i,i,i,i,i,x,45.0%*,7.0%*
CCOc1ccc(-c2nnc(SCC(=O)Nc3ccc4c(c3)c3ccccc3n4CC)n2N)cc1,79.2*,i,i,i,i,i,i,i,i
O=C(/C=C/c1ccc(Cl)cc1)c1ccc([N+](=O)[O-])o1,x,i,i,7.93*,i,i,8.5%*,i,i
CCOc1cc(/C=C2/C(=O)NN(c3cccc(Cl)c3)C2=O)ccc1O,29.0,i,i,5.7*,i,i,5.0%*,i,19.5%*
O=C(NCCc1csc(-c2cccnc2)n1)c1ccccc1Br,36.8,i,i,i,i,i,x,x,x
CC1CCN(CC(=O)Nc2ccc(S(=O)(=O)N3CCCCC3)cc2)CC1,44.1,i,i,i,i,i,x,x,x
O=Nc1c(O)n(Cc2ccc(Cl)cc2Cl)c2ccccc12,18.3,i,i,6.6*,i,i,5.5%*,i,i
CS(=O)(=O)c1ccc(Cl)c(NC(=O)CCCc2nc3ccccc3c(=O)[nH]2)c1,x,i,i,i,i,i,x,x,x
CN(C)C1(CNC(=O)Nc2ccccc2)CCCCC1,39.2,i,i,4.67*,i,i,i,i,i
Fc1ccc2c(c1)/C(=N/Nc1ccccn1)CCS2,-17.5,i,i,11.7*,i,i,14.5%*,i,i
Cc1csc(NC(=O)CCCC(=O)c2ccccc2)n1,x,i,i,i,i,i,x,x,x
CCCCn1c(NC(C)CC)nc2c1c(=O)[nH]c(=O)n2C (stereo not drawn),6.3,i,i,4.72*,i,i,9.5%*,i,i
COc1ccccc1NC(=O)c1cnc(SCC(=O)NCC2CCCO2)n(C)c1=O (stereo not drawn),x,i,i,5.38*,i,i,9.0%*,i,i
CCN(CC)CCCNC(=S)N(CCO)Cc1cc2cc3c(cc2[nH]c1=O)OCCO3,14.1,i,i,i,i,i,i,i,i
O=C(/C=C/c1cccnc1)c1ccc(O)cc1,24.0,i,i,5.2*,i,i,15.0%*,i,i
O=C(NC1CC2CCCC(C1)N2Cc1cccs1)c1ccc([N+](=O)[O-])cc1 (stereo not drawn),13.3,i,i,i,i,i,x,x,x
C=CCNC(=S)NNc1nc2c(c(=O)[nH]1)C1(CCCCC1)Cc1ccccc1-2,-26.9,i,i,10.7*,i,i,34.0%*,i,i
SMILES,PHOSPHO1 inh,MrgX1 allo act,RGS4 pot,RGS4 block,MrgX1 antag,MrgX1 ag,RGS4 block valid,RGS4 uninduced,RGS4 inh ctr2
OC(c1cc(C(F)(F)F)nc2c(Cl)cc(Cl)cc12)C1CCCCN1 (stereo not drawn),24.4,i,i,13.3*,i,i,24.5%*,i,13.5%*
CCn1c2ccccc2c2cc(NC(=O)CSc3nnc(-c4ccccc4OC)n3N)ccc21,78.5*,i,i,i,i,i,x,i,i
CCCOc1ccc(/C=c2\sc3nc(-c4ccco4)nn3c2=O)cc1OCC,36.3,i,i,i,i,i,i,i,153.5%*
O=C1N=c2ccccc2=C1c1c(O)n(-c2cccc(F)c2)[nH]c1=O,-1.5,i,i,6.99*,i,i,21.0%*,i,i
O=c1cc(N2CCCCC2)c(-c2ccccc2)nn1Cc1ccc(Cl)cc1,9.7,i,i,i,i,i,x,x,x
C/C(=C\C(=O)c1ccc(Cl)cc1)Nc1ccc(N2CCOCC2)cc1,10.8,i,i,i,i,i,x,x,x
O=C(/C=C/c1cccc(O)c1)c1cccnc1,-12.6,i,i,5.76*,i,i,8.5%*,i,10.5%*
COc1ccc(N2CC(C(=O)N/N=C/c3cc([N+](=O)[O-])ccc3O)CC2=O)cc1 (stereo not drawn),-20.0,i,i,4.98*,i,i,5.0%*,i,i
COc1cc2c(cc1OC)CN(CCC(=O)c1ccc(Br)cc1)CC2,20.2,i,i,21.3*,i,i,53.5%*,i,27.5%*
Cc1cccc(C)c1N/C=C/c1onc(C)c1[N+](=O)[O-],-2.6,i,i,i,i,i,x,x,x
CCC(CC(C)(C)O)C(=O)NNC(=S)Nc1ccccc1 (stereo not drawn),-63.0,i,i,i,i,i,x,x,x
